N-glyco inh – N-linked glycosylation inhibition. D54 ERlucT glycosylation luciferase reporter, 24 h; percent of 100 nM tunicamycin response. reporter increase, % at 12.5 µM. actives 0.23% (n = 360,000). AID 588692;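 active = mean luciferase reporter signal, scaled so untreated is 0 and the glycosylation-blocking control 100, at or above a set limit in every replicate; inconclusive = mean reaches the limit but not every replicate does; inactive = mean below the limit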;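 note: luciferase carries N-glycosylation sites so blocking glycosylation raises the light; 0% = median of neutral control wells and 100% = median of 100 nM tunicamycin wells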
ALR H2O2 inh – inhibitors of human sulfhydryl oxidase ALR; purified ALR, DTT oxidation, H2O2 HRP-luminol luminescence; AID 485317; actives 3.8% (n = 290,000); inhibition, % (concentration not given with the values);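 active = mean replicate inhibition above about 79%, with every replicate also reaching it, limit read from the data; inconclusive = only one of the two criteria met; inactive = mean below limit and not every replicate reaching it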
Target sequence (P55789 whole entry, looked up): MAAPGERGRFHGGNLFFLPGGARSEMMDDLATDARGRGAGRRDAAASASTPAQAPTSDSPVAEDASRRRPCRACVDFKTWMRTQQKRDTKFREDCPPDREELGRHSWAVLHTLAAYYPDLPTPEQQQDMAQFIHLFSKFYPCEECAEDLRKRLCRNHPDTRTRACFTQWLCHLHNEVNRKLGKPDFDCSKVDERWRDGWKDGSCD
T cell HTS – T cell immune modulation candidate; 2C CD8+ T cell-vesicle binding, flow cytometry; hits give low values; response (vesicle binding), % at 7 µM; actives 0.068% (n = 330,000);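 active = response, share of CD8 T cells binding vesicles, and their 90th percentile fluorescence all below set limits, cut at about 80% in these data, passing the limit was not always enough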;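 note: values below 100% mean blocked vesicle binding to the CD8+ T cells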
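System: murine 2C transgenic CD8+ T lymphocytes; also added: QL9-loaded Drosophila micro-vesicles; times: binding 1.5 h at 37 °C; measured by: flow cytometry, PE anti-B7-1 (FL2) versus Alexa647 anti-CD8 (FL8), PFA-fixed; control set: Peptide-free naked vesicles (low) and QL9 vesicles with 0.7% DMSO vehicle (high)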
* marks the source's active call; other numbers are inactive results; i = inactive; ? = inconclusive; . = not tested or not shown. Shown is part of a subset that was picked to be rich in hits.

SMILES | N-glyco inh | ALR H2O2 inh | T cell HTS
O=C(CSC1=NS(=O)(=O)c2cc(F)ccc2N1)Nc1ccc(F)cc1 | 3 | . | 293
Cc1cc(O)ccc1Nc1nc(-c2sc(N)nc2C)cs1 | 0 | 85* | 168
COc1ccc(Nc2cccc3ccccc23)cc1 | 0 | ? | 207
CCC(C(=O)OC)n1cnc2scc(-c3ccc(C)c(C)c3)c2c1=O (stereo not given) | 2 | 1 | 671
O=C(O)C1=C(C(=O)Nc2cc(C(F)(F)F)ccc2Cl)CCCC1 | 1 | 6 | 186
CCc1nn(C)c(-c2n[nH]c(=S)n2N)c1Cl | 3 | 91* | 385
COc1ccc(Cl)cc1NC(=O)CN1CCCCCC1 | 1 | -10 | 213
Cc1cc(C)c(NS(=O)(=O)c2ccccc2)c(C)n1 | 0 | . | .
CC1CC(C)CN(C(=O)CCNS(=O)(=O)c2cccs2)C1 (stereo not given) | 1 | -4 | 355
O=C(NCc1cccs1)c1ccc2sc([C@@H]3O[C@H](CO)[C@H](O)[C@H](O)[C@H]3O)nc2c1 | 1 | . | .
COC(=O)Cc1ccc(NC(=O)c2ccc(Br)o2)cc1 | 1 | -2 | 66
O=C(/C=C/c1c(Cl)cccc1Cl)Nc1ccncc1 | -4 | 8 | 0.0*
N#Cc1ccc(C(=O)N2CCCC(c3cc(C(=O)NCc4cccnc4)no3)C2)cc1 (stereo not given) | 0 | . | .
Clc1cc(Br)ccc1NCc1cccnc1 | 0 | 5 | 221
COC(=O)Cc1nnc(SCC(=O)Nc2ccccc2)c2ccccc12 | -2 | 98* | 280
CCn1c(=S)sc2c(=O)n(CC(=O)Nc3ccccc3C(F)(F)F)c(C)nc21 | 0 | 44 | 340
O=C1CSC(c2cccc([N+](=O)[O-])c2)N1c1ccccc1F (stereo not given) | 2 | -10 | 103
CC1CCN(CCCn2c(=S)[nH]c3ccc(N4CCOCC4)cc3c2=O)CC1 | -3 | 85* | 217
CCc1ccc(CNC(=O)Cc2ccc(NC(=O)C3=C(C)OCCS3)cc2)cc1 | 31* | -2 | 502
COc1ccc(CCC(=O)NNC(=O)Nc2cccc(Cl)c2)cc1 | -2 | 0 | 316
CCOc1cc(/C=N/NC(=O)C(=O)NCc2ccc3c(c2)OCO3)ccc1OCC(=O)N1CCOCC1 | -1 | -15 | 158
COc1ccc(NC(=O)CCCCC(=O)Nc2ccc(OC)cc2OC)c(OC)c1 | 1 | -13 | 174
COc1ccc(S(=O)(=O)Cc2ccc(C(=O)N3CCC(C(N)=O)CC3)o2)cc1 | 2 | -35 | 200
CCN(Cc1cnn(C)c1)Cc1nc(Cc2ccccc2Cl)no1 | 0 | . | 290
CCC(=O)NCCSc1c[nH]c2ccccc12 | 1 | 56 | 344
SMILES | N-glyco inh | ALR H2O2 inh | T cell HTS
COc1ccc(CC(=O)NCc2ccc(Cl)cc2)cc1S(=O)(=O)N1CCOCC1 | 0 | . | .
COc1ccccc1/C=C/C=c1\sc2nc(=O)c(Cc3ccccc3)nn2c1=O | 3 | -2 | 337
CCOC(=O)Nc1sc(NS(=O)(=O)c2ccccc2)nc1C | 2 | 98* | 312
c1csc(CNc2nc(-c3cccs3)nc3ccccc23)c1 | 6 | 96* | 608
CCN1CCN(C(=O)CS(=O)Cc2nc(-c3cccc(C)c3)oc2C)CC1 (stereo not given) | 2 | 99* | 381
O=C(COc1ccc(Cl)cc1[N+](=O)[O-])N1CCCCCC1 | -1 | -14 | 31*
Cc1ccc(N2C(=O)Nc3ccccc3C2(O)C(=O)NCCCOC(C)C)cc1C (stereo not given) | -1 | -4 | 362
Cc1cc(NC(=O)c2ccc(Cl)cc2)cc(C)c1OCC(=O)N1CCOCC1 | -5 | 0 | 357
CCOC(=O)CCc1cnccc1-c1cccc(OC)c1O | 0 | 36 | 366
CN(Cc1ccccc1F)c1cc2c(c3c1ccn3C)C1CCC2C1 (stereo not given) | 1 | . | .
COc1cc(/C=c2\sc3n(c2=O)CCCN=3)ccc1O | 1 | 99* | 351
Cc1cc(N2C(=O)C(O)=C(C(=O)c3cc4ccccc4o3)C2c2cccc(Br)c2)no1 (stereo not given) | 1 | 98* | 160
O=C(CN(Cc1ccc(Cl)cc1)C(=O)CNS(=O)(=O)c1ccccc1)NCC1CCCO1 (stereo not given) | 0 | . | 420
Cc1ccc(OCC(=O)N(Cc2cccs2)C2CCS(=O)(=O)C2)cc1C (stereo not given) | 1 | -5 | 425
Cc1ccc(NC(=O)CN(C)S(=O)(=O)c2cccc3cccnc23)cc1 | 0 | 95* | 304
Cc1nn(CC(=O)NC2CCCC2)c(C)c1[N+](=O)[O-] | 3 | 0 | 256
COc1ccc(CC(=O)Nc2nc3ccccc3s2)cc1S(=O)(=O)N1CCOCC1 | 1 | -4 | 345
O=C1[C@H](Cc2ccccc2)NCCCC[C@H](c2ccco2)N1Cc1ccccc1 | -6 | . | .
CCN1C[C@@H]2[C@@H]3C(=O)N(C)C(=O)[C@@H]3[C@](Cc3ccccc3)(C1=O)N2C(=O)c1ccc(Br)cc1 | 2 | . | .
COc1cc(Cl)c(C)cc1NC(=O)CSC1=NCCS1 | 3 | . | 246
N#Cc1ccc(-c2ccc(OCC(=O)NCCCN3CCCC3=O)cc2)cc1 | 0 | 99* | 279
Oc1ccccc1C=NC1=NN(c2cccc(C(F)(F)F)c2)CC1 | 10 | 78* | 464
CCC(C)(C)c1ccc(OC(=O)c2cccnc2Cl)cc1 | 0 | 6 | 286
CCN=c1scc(C)n1/N=C/c1cc(Br)c(O)c(Br)c1 | -4 | 70 | 580
Cc1nc(SCc2ccc(Cl)cc2)ncc1C(=O)O | 1 | 1 | 43
SMILES | N-glyco inh | ALR H2O2 inh | T cell HTS
COc1cc(/C=N/NC(=O)c2cc(C)oc2C)ccc1O | 1 | 99* | 425
COc1ccc(-c2nc(CSCC(=O)N3CCN(C)CC3)c(C)o2)cc1OC | 0 | 99* | 47
COc1ccc2c(COC(=O)[C@H](C)NS(=O)(=O)c3ccccc3F)cc(=O)oc2c1 | 0 | 6 | 192
CSc1ccc(C2C(C(=O)c3ccco3)=C(O)C(=O)N2c2nnc(SC)s2)cc1 (stereo not given) | 3 | 98* | 126
Cc1c(Cl)cccc1NC(=O)CSc1nc(=O)n(CCCN2CCOCC2)c2c1CCCC2 | -2 | . | .
Cc1cccn2c(=O)c3cc(C(=O)N4CCCC(C)C4)sc3nc12 (stereo not given) | 0 | . | 250
CN1CCN(C(=S)c2cn(CCOc3ccccc3F)c3ccccc23)CC1 | -1 | -7 | 233
NC(=O)/C(=C/c1cccnc1)NC(=O)c1ccccc1 | 1 | 0 | 286
OCCC1CN(Cc2ccc(Oc3ncccn3)cc2)CCN1C1CCCCC1 (stereo not given) | -2 | -2 | 327
Cc1cccc(/C(N)=N/OC(=O)c2ccc3c(c2)OCO3)c1 | -14 | 97* | 0
C[C@H](CO)N1C[C@H](C)[C@@H](CN(C)S(=O)(=O)c2ccccc2)Oc2c(NC(=O)CCC(F)(F)F)cccc2C1=O | 0 | 1 | 386
COc1ccc(C(C#N)=C2C=CC(=NO)C=C2)cc1 | 6 | 96* | 176
COc1cc(C(=O)COC(=O)C2CC2(Cl)Cl)cc(OC)c1OC (stereo not given) | 1 | -7 | 359
O=C(Nc1ccccn1)C(=O)Nc1ccccn1 | -5 | 0 | 150
Cc1ccc(C(=O)O)cc1N1C(=O)c2cccc3c([N+](=O)[O-])ccc(c23)C1=O | 7 | 31 | 732
COc1ccc(-c2cc(N)n(S(=O)(=O)c3ccc(C)cc3)n2)c(OC)c1 | -3 | 99* | 388
O=C(C=Cc1ccccc1)c1cc(Br)ccc1O | 10 | . | .
CN1Cc2cc(C(=O)c3ccccc3O)cnc2NC1=O | 0 | 87* | 337

Bioassay records from PubChem.
